Data reported in the RNAGym collection of RNA variant scans (doi:10.1126/science.aae0568).
Fewer inactive variants are shown than the library holds.

B1: tRNA (parent)
chain: GUUCCGUUGGCGUAAUGGUAACGCGUCUCCCUCCUAAGGAGAAGACUGCGGGUUCGAGUCCCGUACGGAACG

Variants of: B1
Experiment: yeast fitness relative to wild type (ratio to wild type); higher = fitter; tRNA-Arg(CCU), competitive growth, 37 C, YPD
How it was run: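 Variants of the tRNA-Arg(CCU) gene were chemically synthesised with a 3% per-site mutation rate across 69 sites and placed at the native genomic locus in Saccharomyces cerevisiae. Six parallel replicates of the pooled strains were competed in YPD at 37°C for 24 hours, and gene amplicons from the start and end populations were read by 100-nucleotide paired-end sequencing. Darwinian fitness relative to wild type was derived from changes in genotype frequencies. Genotypes required ≥ 100 starting reads, and estimates < 0.5 were set to 0.5.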
For GUUCCGUUGGGCUAAUGGUAACGCGUCUCCCUUCUAAGGAGAAGACUGCGGGUUCGAGUUCCGUACGGAACG [C11G G12C C33U C60U], the yeast fitness was at most 0.5. For GUUCCGUUGGGGUAAUGGUAACGCGUCUCCCUCCUAAGGAGAAGACUGCGGGUUAGAGUCCCGUACGGAACG [C11G C55A], the yeast fitness was 0.756. In the case of GUUCCGUUGGGGUAAUGGUAACGCGUCUCCCUCCUAAGGAGAAGACUGCGGGUUUGAGUCCCGUACGGAACG [C11G C55U], the yeast fitness is reported as at most 0.5. For GUUCCGUUGGGGUAAUGCUAACGCGUCUCCCUCCUAAGGAGAAGACUGUGGGUUCGAGUCCCGUACGGAACG [C11G G18C C49U], the yeast fitness was at most 0.5. GUUCCGUUGGGGUAAUGGUAACGCGUCUCCCUCCUAAGGAGAAGAUUGCGAGUUCGAGUCCCGUACGGAACG [C11G C46U G51A] gave a yeast fitness of 0.649. Work on GUUCCGUUGGGGUAAUGGUAACGCGUCUCCCUCCUAAGGAGAAGAUUGCGCGUUCGAGUCCCGUAGGGAACG [C11G C46U G51C C66G] yielded a yeast fitness of at most 0.5. Work on GUUCCGUUGGGAUAAUGGUAACGAGUCUCGCUCCUAAGGAGAAGAUUGCGGGUUCGAGUCCCGUAGGGAACG [C11G G12A C24A C30G C46U C66G] yielded a yeast fitness of 0.585. With GUUCCGUUGGGGUAAUGGUAACGCGUCUCCCUCCUAAGGAGAAGAUUGCGGGUUCGAGUCCUGUACGGAACG [C11G C46U C62U] the yeast fitness was at most 0.5. Variant GUUCCGUUGGGGUAAUGUUAAUGCGUCUCCCUUCUAAGGAGAGGACUGCGGGUUCGAGUCCCGUACGGAACG [C11G G18U C22U C33U A43G] has a yeast fitness of at most 0.5. GUUCCGUUGGGGUAAUGGUAACGCGUCUCCCUCCUAAGGAGAAGAGUGCGGGUUCGAGUCCAGUACGGAACG [C11G C46G C62A] showed a yeast fitness of at most 0.5. Work on GUUCCGUUGGGGUAAUGCUAACGCGUCUCCCUCCUAAGGAGAAGACUGCGGGUUCGAGUCCCGUACGGUACG [C11G G18C A69U] yielded a yeast fitness of at most 0.5. In the case of GUUCCGUUGGGGUAAUAGUAAUGCGUUUCCCUGCUAAGGAGAAGACUGCGGGUUCGAGUCCCGUACGGAACG [C11G G17A C22U C27U C33G], the yeast fitness is reported as at most 0.5. In the case of GUUCCGUUGGGGUAAUGGUAACGCGUCUCCCUCCUAAGGAGAAGAAUGCGGGUUCGAGUCCCGUGCGGAACG [C11G C46A A65G], the yeast fitness is reported as at most 0.5. With GUUCCGUUGGGCUAAUGGUAGCGCGUCUCCCUCCAAAGGAGAAGACUGCGAGUUCGAGUCCCGUACGGAACG [C11G G12C A21G U35A G51A] the yeast fitness was 0.732. Work on GUUCCGUUGGGAUAAUGGUAAUGCGUCUCCCUCCUAAGAAGAAGACUGCGGGUUCGAGUCCCGAACGGAACG [C11G G12A C22U G39A U64A] yielded a yeast fitness of at most 0.5. For GUUCCGUUGGGGUAAUGAUACCGCGUCUCCCUCCUAAGGAGAAGACUGUGGGUUCGAGUCCCGUACGGAACG [C11G G18A A21C C49U], the yeast fitness was at most 0.5. Variant GUUCCGUUGGGGUAAUGGUAACGCGUCUCCCUCCUAAGGAGAAGACUGCGGGUUCGAGUCCUGUACGGAACG [C11G C62U] has a yeast fitness of 0.579. GUUCCGUUGGGGUAAUGGUAACGCGUCUCCCUCUUAAGGAGAACACUGCCGGCUCGAGUCCCGUACGGAACG [C11G C34U G44C G50C U53C] gave a yeast fitness of at most 0.5. Variant GUUCCGUUGGGGUAAUGGUAACGCGUCUCCCUCCUAAGGAGAAGAAUGCGGGUUCGAGUCGCGUGCGGAACG [C11G C46A C61G A65G] has a yeast fitness of at most 0.5. Work on GUUCCGUUGGGGUAAUGGUAACGCGUCUCCCUCCUAAGGAGAAGACUGUGGGUUCGACUCCCGUACGGAACG [C11G C49U G58C] yielded a yeast fitness of 0.597. Work on GUUCCGUUGGGGUAAUGGUAACACGUCUCCUUGUUGAGGAGAAGACUGCGGGUUCGAGUCCCGUACGGAACG [C11G G23A C31U C33G C34U A36G] yielded a yeast fitness of at most 0.5. With GUUCCGUUGGGGUAAUGGUAACGCGUCUCCCUCCUAAGGAGAAGAGUGCCGGUUCGAGUCCCGUACGGAACG [C11G C46G G50C] the yeast fitness was 0.694. Variant GUUCCGUUGGGCUAAUGGUAACGCGUCUCCCUCCUAAGGAGAAGACUGUGGGUUCGAGUGCCGUACGGAACG [C11G G12C C49U C60G] has a yeast fitness of at most 0.5. In the case of GUUCCGUUGGGGUAAUGGUAACGCGUCUCCCUCCUAAGGAGAAGACUGUGGGUUCGAGUCCCGUAUGGAACG [C11G C49U C66U], the yeast fitness is reported as at most 0.5. GUUCCGUUGGGCUAAUGGUAACGCGUCUCCCUCCUAAGGAGAAGACUGCGGGUUCGAGUAACGUACGGAACG [C11G G12C C60A C61A] showed a yeast fitness of at most 0.5. GUUCCGUUGGGGUAAUGGUAACGCGUCUCCCUCCUAAGGAGAAGACUGCGGGUUCGAGUCGCGUACGGUACG [C11G C61G A69U] showed a yeast fitness of at most 0.5. GUUCCGUUGGGGUAAUAGCAACGCGUCUCCCUCCUAAGGAGAAGACUGCGGGUUCGAGUCCCGUACGGAACG [C11G G17A U19C] showed a yeast fitness of at most 0.5. Work on GUUCCGUUGGGGUAAUGGUAACGCGUCUCCCUCCUAAGGAGAAGACUGCGGGUUCGAGUCCUGUAUGGAACG [C11G C62U C66U] yielded a yeast fitness of at most 0.5. Work on GUUCCGUUGGGAUAAUGGUAACGCGUCUCCGUCCUAAGGAGAAGACUGCGGGUUCGAGUCCCGUACGGUACG [C11G G12A C31G A69U] yielded a yeast fitness of at most 0.5. GUUCCGUUGGGGUAAUAGUAACGCGUCUCCCUCCUAAGGAGAAGACUGCGGGUUCGAGUCCGGUACGGAACG [C11G G17A C62G] showed a yeast fitness of at most 0.5. GUUCCGUUGGGGUAAUCGUAACGCGUCUUCCUCCUAAGGAGAAGACUGCGAGUUCGAGUCCCGUACGGAACG [C11G G17C C29U G51A] gave a yeast fitness of 0.625. Work on GUUCCGUUGGGGUAAUGGUAACGCGUCUCCCUCCUAAGGAGAAGAAUGUGGGUCCGAGUUCCGUACGGAACG [C11G C46A C49U U54C C60U] yielded a yeast fitness of at most 0.5. In the case of GUUCCGUUGGGGUAAUCGUAACGCGUCUCCCUCCUAAGGGGAACACUGCGGGUUCGAGCCCCGUACGGAGCG [C11G G17C A40G G44C U59C A70G], the yeast fitness is reported as 0.603. Work on GUUCCGUUGGGGUAAUGGUAACGCGUCUCCCUCCUAAGGAGAAGACUGUGGGUUCGAGUCCCAUACGGAACG [C11G C49U G63A] yielded a yeast fitness of at most 0.5. Variant GUUCCGUUGGGGUAAUCGUAACGCGUCUCCCUCAUAAGGAGACGACUGCGGGUUCCAGUCACGUCCGGAACG [C11G G17C C34A A43C G56C C61A A65C] has a yeast fitness of at most 0.5. GUUCCGUUGGGCUAAGGGUAGCGCGUCUCCCUGCUAAGGAGAAGACUGCGGGUUCGAGUCCCGUACGGAACG [C11G G12C U16G A21G C33G] gave a yeast fitness of at most 0.5. GUUCCGUUGGGAUAAUGGUAACGCGUCUCCCUCCUAAGGAGAAGCGUGCGGAUUCGAGUCCCGUACGGAACG [C11G G12A A45C C46G G52A] gave a yeast fitness of at most 0.5.
